What was measured:
[1] = tested on: Human immunodeficiency virus 1; experiment: Antiviral activity against vesicular stomatitis virus G-pseudotyped Human immunodeficiency virus 1 NL4-3 infected in human MT2 cells assessed as inhibition of viral replication after 48 hrs by luciferase activity reporter gene assay; format: functional, organism-based
Method in brief: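 Pseudovirus made by Ca3(PO4)2 co-transfection of 293 cells with env-deficient pNL4-3.luc.R−E− and VSV-G plasmid; supernatant harvested 48 h, 0.45 μm filtered. MT-2 cells (1.2×10⁵/well) pre-incubated with compound 15 min, then infected; solvent-only control. After 48 h cells lysed and luciferase measured; EC50 from dose-dependent inhibition, averaged from at least two experiments.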

[2] = tested on: Human immunodeficiency virus 1; experiment: Antiviral activity against Human immunodeficiency virus 1 NL4-3 infected in human TZM-bl cells assessed as reduction in relative luminescence units after 48 hrs by luciferase reporter gene assay; format: functional, organism-based; conditions: Human immunodeficiency virus 1, NL4-3, TZM-bl
[3] = tested on: Human immunodeficiency virus 1; experiment: Antiviral activity against Human immunodeficiency virus 1 NL4-3 harboring reverse transcriptase K101E mutant infected in human TZM-bl cells assessed as reduction in relative luminescence units after 48 hrs by luciferase reporter gene assay; format: functional, organism-based; conditions: Human immunodeficiency virus 1, NL4-3, TZM-bl
[4] = tested on: Human immunodeficiency virus 1; experiment: Antiviral activity against NNRTI-resistant Human immunodeficiency virus 1 RTMDR infected in human TZM-bl cells assessed as reduction in relative luminescence units after 48 hrs by luciferase reporter gene assay; format: functional, organism-based
[5] = tested on: Human immunodeficiency virus 1; experiment: Antiviral activity against NRTI-resistant Human immunodeficiency virus 1 7324-1 harboring reverse transcriptase M41L, D67N, K70R, T215F, K219E and T69N mutant infected in human TZM-bl cells assessed as reduction in relative luminescence units after 48 hrs by luciferase reporter gene assay; format: functional, organism-based; conditions: Human immunodeficiency virus 1, 7324-1, TZM-bl
Method in brief: (§1)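 Panel of eleven NRTI-resistant strains from the NIH Reagent Program plus wild-type NL4-3; highest concentration tested 40,000 nM. EC50 = concentration inhibiting HIV by 50%, averaged from at least two separate experiments.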

[6] = tested on: Human immunodeficiency virus 1; experiment: Antiviral activity against NRTI-resistant Human immunodeficiency virus 1 7324-4 harboring reverse transcriptase M41L, K70R, T215F and K219E mutant infected in human TZM-bl cells assessed as reduction in relative luminescence units after 48 hrs by luciferase reporter gene assay; format: functional, organism-based; conditions: Human immunodeficiency virus 1, 7324-4, TZM-bl; method in brief: as §1
[7] = tested on: Human immunodeficiency virus 1; experiment: (§2) Antiviral activity against NRTI-resistant Human immunodeficiency virus 1 10076-4 harboring reverse transcriptase M41L, T215Y and M184V mutant infected in human TZM-bl cells assessed as reduction in relative luminescence units after 48 hrs by luciferase reporter gene assay; format: functional, organism-based; conditions: Human immunodeficiency virus 1, 10076-4, TZM-bl; method in brief: as §1
[8] = tested on: Human immunodeficiency virus 1; experiment: Antiviral activity against NRTI-resistant Human immunodeficiency virus 1 7295-1 harboring reverse transcriptase D67N, K70R, T215F, K219Q, M184V and T69N mutant infected in human TZM-bl cells assessed as reduction in relative luminescence units after 48 hrs by luciferase reporter gene assay; format: functional, organism-based; conditions: Human immunodeficiency virus 1, 7295-1, TZM-bl; method in brief: as §1
[9] = tested on: Human immunodeficiency virus 1; experiment: as §2, with “4755-5” for “10076-4”, “D67N, L210W, T215Y, M184V, T69D, E44D” for “T215Y”, “V118I” for “M184V”; format: functional, organism-based; conditions: Human immunodeficiency virus 1, 4755-5, TZM-bl; method in brief: as §1
[10] = tested on: Human immunodeficiency virus 1; experiment: Antiviral activity against NRTI-resistant Human immunodeficiency virus 1 6463-13 harboring reverse transcriptase M41L, D67N, L210W, T215Y, M184V and V118I mutant infected in human TZM-bl cells assessed as reduction in relative luminescence units after 48 hrs by luciferase reporter gene assay; format: functional, organism-based; conditions: Human immunodeficiency virus 1, 6463-13, TZM-bl; method in brief: as §1
[11] = tested on: Human immunodeficiency virus 1; experiment: Antiviral activity against NRTI-resistant Human immunodeficiency virus 1 7303-3 harboring reverse transcriptase M41L, D67N, L210W, T215Y, T69D, E44D and V118I mutant infected in human TZM-bl cells assessed as reduction in relative luminescence units after 48 hrs by luciferase reporter gene assay; format: functional, organism-based; conditions: Human immunodeficiency virus 1, 7303-3, TZM-bl; method in brief: as §1
[12] = tested on: Human immunodeficiency virus 1; experiment: Antiviral activity against NRTI-resistant Human immunodeficiency virus 1 1617-1 harboring reverse transcriptase K70G, M184V, T69K, V75I, F77L, F116Y and Q151M mutant infected in human TZM-bl cells assessed as reduction in relative luminescence units after 48 hrs by luciferase reporter gene assay; format: functional, organism-based; conditions: Human immunodeficiency virus 1, 1617-1, TZM-bl; method in brief: as §1
[13] = tested on: Human immunodeficiency virus 1; experiment: Antiviral activity against NRTI-resistant Human immunodeficiency virus 1 35764-2 harboring reverse transcriptase V75I, F77L, F116Y and Q151M mutant infected in human TZM-bl cells assessed as reduction in relative luminescence units after 48 hrs by luciferase reporter gene assay; format: functional, organism-based; conditions: Human immunodeficiency virus 1, 35764-2, TZM-bl; method in brief: as §1
[14] = tested on: Human immunodeficiency virus 1; experiment: Antiviral activity against NRTI-resistant Human immunodeficiency virus 1 29129-2 harboring reverse transcriptase M41L, D67N, L210W, T215Y and M184V mutant infected in human TZM-bl cells assessed as reduction in relative luminescence units after 48 hrs by luciferase reporter gene assay; format: functional, organism-based; conditions: Human immunodeficiency virus 1, 29129-2, TZM-bl; method in brief: as §1
[15] = tested on: Human immunodeficiency virus 1; experiment: Antiviral activity against NRTI-resistant Human immunodeficiency virus 1 56252-1 harboring reverse transcriptase K70R, V75I, F77L, F116Y, Q151M and K65R mutant infected in human TZM-bl cells assessed as reduction in relative luminescence units after 48 hrs by luciferase reporter gene assay; format: functional, organism-based; conditions: Human immunodeficiency virus 1, 56252-1, TZM-bl; method in brief: as §1
[16] = tested on: Human immunodeficiency virus 1; experiment: Antiviral activity against […] infected in human TZM-bl cells assessed as reduction in relative luminescence units after 48 hrs by luciferase reporter gene assay; format: functional, organism-based; conditions: Human immunodeficiency virus 1, NL4-3, TZM-bl; method in brief: as §1
[17] = Cytotoxicity activity against human TZM-bl by CellTiter-Glo luminescent cell viability assay; format: cell-based
Method in brief: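 Viable TZM-bl cells (HeLa-derived) quantified by luminescent ATP read-out after exposure to compound, tested up to a top concentration of 140 μM. IC50 taken as the concentration that inhibits cell growth by 50%, averaged from at least three separate experiments.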

HepG2 = experiment: Cytotoxicity activity against human HepG2 by CellTiter-Glo luminescent cell viability assay; format: cell-based
Method in brief: (§3)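 CellTiter-Glo luminescent viability assay quantifying ATP in metabolically active cells; PBMC were PHA-activated. Highest concentration tested 140 μM. IC50 = concentration inhibiting cell growth by 50%, averaged from at least three separate experiments.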

HEK-293T = experiment: Cytotoxicity activity against human 293T by CellTiter-Glo luminescent cell viability assay; format: cell-based; method in brief: as §3
MT4 = experiment: Cytotoxicity activity against human MT4 by CellTiter-Glo luminescent cell viability assay; format: cell-based; method in brief: as §3
[18] = Cytotoxicity activity against human ACH2 by CellTiter-Glo luminescent cell viability assay; conditions: ACH-2; method in brief: as §3
PBMC = experiment: Cytotoxicity activity against human PBMC by CellTiter-Glo luminescent cell viability assay; format: cell-based; method in brief: as §3

Question: Which EC50 ([1]; mt2) does the source give for [N-]=[N+]=N[C@]1(CO)O[C@@H](n2ccc(N)nc2=O)[C@@H](F)[C@@H]1O here?
Answer: 0.13 nM

Question: And the EC50 [2]?
Answer: 0.086 nM

Question: And the EC50 [3]?
Answer: 0.15 nM

Question: What about the EC50 [4] of the same compound?
Answer: 0.11 nM

Question: What about the EC50 [5] of the same compound?
Answer: 0.595 nM

Question: What about the EC50 [6] of the same compound?
Answer: 0.735 nM

Question: And the EC50 [7]?
Answer: > 40000 nM

Question: What about the EC50 [8] of the same compound?
Answer: > 40000 nM

Question: And the EC50 [9]?
Answer: > 40000 nM

Question: What about the EC50 [10] of the same compound?
Answer: > 40000 nM

Question: And the EC50 [11]?
Answer: 0.56 nM

Question: What about the EC50 [12] of the same compound?
Answer: 32.2 nM

Question: And the EC50 [13]?
Answer: 0.42 nM

Question: What about the EC50 [14] of the same compound?
Answer: > 40000 nM

Question: What about the EC50 [15] of the same compound?
Answer: 0.525 nM

Question: And the EC50 [16]?
Answer: 0.318 nM

Question: And the IC50 [17]?
Answer: > 140000 nM

Question: What about the IC50 (HepG2) of the same compound?
Answer: > 140000 nM

Question: And the IC50 (HEK-293T)?
Answer: > 140000 nM

Question: What about the IC50 (MT4) of the same compound?
Answer: 120 nM

Question: And the IC50 [18]?
Answer: 110 nM

Question: What about the IC50 (PBMC) of the same compound?
Answer: 150 nM

Question: For [N-]=[N+]=N[C@]1(CO)O[C@@H](n2ccc(N)nc2=O)[C@@H](F)[C@@H]1O [RO-0622], which EC50 ([1]; mt2) is on record?
Answer: 0.3 nM

Question: For Cc1cn([C@H]2C[C@H](N=[N+]=[N-])[C@@H](CO)O2)c(=O)[nH]c1=O [ZIDOVUDINE], which EC50 ([1]; Human immunodeficiency virus 1, NL4-3, MT2, 48 h) is on record?
Answer: 47 nM

Source: ChEMBL document CHEMBL1821682, “Synthesis of new 2'-deoxy-2'-fluoro-4'-azido nucleoside analogues as potent anti-HIV agents” (Eur J Med Chem, 2011)
